Usually inhibition stands for how much of the control response was suppressed. A higher inhibition goes with strong suppression. What is called Emax is the size of the effect at its maximum, as opposed to the concentration needed. As a reminder, the Kb is the equilibrium dissociation constant of an antagonist, usually derived from a functional assay. The term pKb denotes the Kb on a negative log10 scale, so that one unit is a factor of ten.

Active and inactive are the calls of the source. The calls are words filed in the database; no cut-off is given here.

One assay is filed under the species Rattus norvegicus. Briefly: Modulation of […] in Sprague-Dawley rat thoracic aortic ring assessed as change in human endothelin-1-induced aortic ring contraction at 1.4 x 10^-5 M.
Assay [1] addresses T1, Urotensin-2 receptor (Homo sapiens) (UniProt Q9UKP6).
T1 sequence (whole entry): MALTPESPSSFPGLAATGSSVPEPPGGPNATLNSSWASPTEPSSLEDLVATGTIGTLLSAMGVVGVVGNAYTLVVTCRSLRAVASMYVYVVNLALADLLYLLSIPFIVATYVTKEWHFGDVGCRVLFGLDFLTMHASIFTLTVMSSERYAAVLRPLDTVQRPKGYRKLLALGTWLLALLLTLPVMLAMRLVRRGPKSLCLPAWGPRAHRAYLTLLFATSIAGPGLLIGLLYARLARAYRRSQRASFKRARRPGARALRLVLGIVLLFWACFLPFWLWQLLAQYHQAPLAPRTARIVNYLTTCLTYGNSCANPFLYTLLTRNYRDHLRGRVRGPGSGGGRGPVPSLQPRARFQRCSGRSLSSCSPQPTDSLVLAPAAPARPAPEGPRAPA
Briefly: Displacement of [125I]-human urotensin-2 from human urotensin-2 receptor expressed in CHO cells at 100 uM after 90 mins by gamma counting analysis relative to control. Type of assay: cell-based. The procedure, abridged:
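Incubated 90 min at room temperature with 100 µM compound plus 0.2 nM 125I-hUII (chloramine-T labelled). Cells washed and lysed, bound radioactivity gamma-counted. Reported as % of specific binding without competitor; nonspecific binding defined with 10 µM hUII. At least triplicate.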

Assay [2] addresses T2, Urotensin-2 receptor (Rattus norvegicus) (UniProt P49684).
T2 sequence (whole entry): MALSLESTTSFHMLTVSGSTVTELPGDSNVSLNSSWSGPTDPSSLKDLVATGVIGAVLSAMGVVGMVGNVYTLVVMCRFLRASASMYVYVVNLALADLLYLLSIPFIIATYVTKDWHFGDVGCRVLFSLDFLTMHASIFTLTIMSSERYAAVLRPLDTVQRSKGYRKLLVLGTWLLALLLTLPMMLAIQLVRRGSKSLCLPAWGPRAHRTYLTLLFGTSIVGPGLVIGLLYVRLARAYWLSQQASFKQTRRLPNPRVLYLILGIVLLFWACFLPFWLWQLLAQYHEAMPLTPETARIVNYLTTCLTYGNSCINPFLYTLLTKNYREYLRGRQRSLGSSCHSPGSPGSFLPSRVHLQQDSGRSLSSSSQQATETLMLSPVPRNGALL
Briefly: Modulation of urotensin-2 receptor in Sprague-Dawley rat thoracic aortic ring assessed as human urotensin-2 Emax for induction of aortic ring contraction at 14 uM preincubated for 15 mins followed by human urotensin-2 addition (reference value: 116 +/- 3%).

The target of assay [3] is T2, Urotensin-2 receptor (Rattus norvegicus). Put plainly: Modulation of urotensin-2 receptor in Sprague-Dawley rat thoracic aortic ring assessed as human urotensin-2 Emax for induction of aortic ring contraction at 1 uM preincubated for 15 mins followed by human urotensin-2 addition (reference value: 116 +/- 3%).
Assay [4] shares this target. Briefly: Noncompetitive antagonist activity at urotensin-2 receptor in Sprague-Dawley rat thoracic aortic ring assessed as reduction in human urotensin-2-induced response at 4 uM by double reciprocal plot analysis.
For assay [5] the target is unchanged. Put plainly: Modulation of urotensin-2 receptor in Sprague-Dawley rat thoracic aortic ring assessed as human urotensin-2 Emax for induction of aortic ring contraction at 4 uM preincubated for 15 mins followed by human urotensin-2 addition (reference value: 116 +/- 3%).
For assay [6] the target is unchanged. Briefly: Modulation of urotensin-2 receptor in Sprague-Dawley rat thoracic aortic ring assessed as reduction of human urotensin-2-induced aortic ring contraction preincubated for 15 mins followed by human urotensin-2 addition.
Assay [7] has the same target. Briefly: Modulation of urotensin-2 receptor in Sprague-Dawley rat thoracic aortic ring assessed as urotensin-2 related peptide Emax for induction of aortic ring contraction at 14 uM preincubated for 15 mins followed by urotensin-2 related peptide addition (reference value: 132 +/- 4%).
The target is the same in assay [8]. Put plainly: Agonist activity at urotensin-2 receptor in Sprague-Dawley rat thoracic aortic ring assessed as induction of aortic ring contraction at 10 to 100 uM. Put shortly: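 Thoracic aortic rings from adult male Sprague-Dawley rats (250–300 g, killed by CO2 asphyxiation); analog added alone to the organ chamber at 10 or 100 µM to test for contraction. 40 mM KCl contractions served as control at start and end. Run at least in triplicate.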

Assay [9] shares this target. Put plainly: Modulation of urotensin-2 receptor in Sprague-Dawley rat thoracic aortic ring assessed as urotensin-2 related peptide Emax for induction of aortic ring contraction at 10 uM preincubated for 15 mins followed by urotensin-2 related peptide addition (reference value: 132 +/- 4%).
The target is the same in assay [10]. Briefly: Modulation of urotensin-2 receptor in Sprague-Dawley rat thoracic aortic ring assessed as human urotensin-2 Emax for induction of aortic ring contraction at 10 uM preincubated for 15 mins followed by human urotensin-2 addition (reference value: 116 +/- 3%). Put shortly: (§1)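 Thoracic aortic rings from adult male Sprague-Dawley rats (250–300 g, killed by CO2). Rings were exposed to test compound for 15 min, then cumulative hUII concentration-response curves were run (10-10–3.10-6 M). Contraction is expressed as % of the 40 mM KCl response, with KCl given at the start and end. EC50/pEC50/Emax come from a variable-slope sigmoidal fit. At least triplicate.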

Assay [11] addresses T1, Urotensin-2 receptor (Homo sapiens). Put plainly: Effect on [125I]-human urotensin-2 binding to human urotensin-2 receptor expressed in CHO cells at 100 uM after 90 mins by gamma counting analysis relative to control. Format: cell-based. Put shortly: (§2)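 Whole CHO cells stably expressing human UT, plated at 150,000 cells/well, incubated with test compound (100 µM) and 0.2 nM 125I-hUII for 90 min at room temperature. Cells were washed and lysed, and bound radioactivity was gamma-counted. Results are % of specific binding without competitor. Non-specific binding was defined with 10 µM hUII. At least triplicate; mean ± S.E.M.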

Assay [12] deals with T2, Urotensin-2 receptor (Rattus norvegicus). Briefly: Modulation of urotensin-2 receptor in Sprague-Dawley rat thoracic aortic ring assessed as urotensin-2 related peptide Emax for induction of aortic ring contraction at 15 uM preincubated for 15 mins followed by urotensin-2 related peptide addition (reference value: 132 +/- 4%).
For assay [13] the target is unchanged. Put plainly: Modulation of urotensin-2 receptor in Sprague-Dawley rat thoracic aortic ring assessed as human urotensin-2 Emax for induction of aortic ring contraction at 15 uM preincubated for 15 mins followed by human urotensin-2 addition (reference value: 116 +/- 3%). Put shortly:
as §1

For assay [14] the target is unchanged. Briefly: Modulation of urotensin-2 receptor in Sprague-Dawley rat thoracic aortic ring assessed as human urotensin-2 Emax for induction of aortic ring contraction at 11 uM preincubated for 15 mins followed by human urotensin-2 addition (reference value: 116 +/- 3%).
For assay [15] the target is unchanged. Briefly: Modulation of urotensin-2 receptor in Sprague-Dawley rat thoracic aortic ring assessed as urotensin-2 related peptide Emax for induction of aortic ring contraction at 11 uM preincubated for 15 mins followed by urotensin-2 related peptide addition (reference value: 132 +/- 4%).
In assay [16] the target is T1, Urotensin-2 receptor (Homo sapiens). Briefly: Induction of [125I]-human urotensin-2 binding to human urotensin-2 receptor expressed in CHO cells at 100 uM after 90 mins by gamma counting analysis relative to control. Type of assay: cell-based. Put shortly:
as §2

For assay [17], the target named is T2, Urotensin-2 receptor (Rattus norvegicus). Put plainly: Modulation of urotensin-2 receptor in Sprague-Dawley rat thoracic aortic ring assessed as urotensin-2 related peptide Emax for induction of aortic ring contraction at 8 uM preincubated for 15 mins followed by urotensin-2 related peptide addition (reference value: 132 +/- 4%).
Assay [18] shares this target. Briefly: Modulation of urotensin-2 receptor in Sprague-Dawley rat thoracic aortic ring assessed as human urotensin-2 Emax for induction of aortic ring contraction at 8 uM preincubated for 15 mins followed by human urotensin-2 addition (reference value: 116 +/- 3%). The procedure, abridged:
as §1

As for `NCCCC[C@@H]1N[C@H](c2ccc(-c3ccccc3)cc2)c2[nH]c(C(=O)O)cc2N(CCc2ccc(O)cc2)C1=O`, the result (in the assay listed under Rattus norvegicus; in assay [8]) was inactive. The molecule also returned an inhibition in [1] of 25%. Further, the Emax in assay [2] is 0%; in assay [3], 92%; in assay [5] it was 63%; in assay [7] it was 185%. Besides, the antagonist equilibrium constant (Kb) in assay [4] amounted to 2900 nM. Further, the negative-log Kb (pKb) in assay [4] came to 5.54. Moreover, in [6], the Activity entry was “Dose-dependent effect”.
`NCCC[C@@H]1N[C@H](c2cccc3ccccc23)c2[nH]c(C(=O)O)cc2N(CCc2ccc(O)cc2)C1=O` registered an inhibition in assay [1] of 25%. Besides, the Emax in [9] amounted to 210%; in assay [10], 139%. In addition, in [8], the outcome was inactive.
The corresponding values for `NCCCC[C@@H]1N[C@@H](c2ccc3ccccc3c2)c2[nH]c(C(=O)O)cc2N(CCc2ccc(O)cc2)C1=O` are 25%, 107%, 194% and “inactive”.
As to `NCCCC[C@@H]1N=C(c2ccc(-c3ccccc3)cc2)c2[nH]c(C(=O)O)cc2N(CCc2ccc(O)cc2)C1=O`, the outcome in assay [11] and in assay [8] was inactive. Besides, the Emax in assay [12] was found to be 110%; in assay [13] it was 128%.
Consider `NCCC[C@@H]1N[C@H](c2ccc(-c3ccccc3)cc2)c2[nH]c(C(=O)O)cc2N(CCc2ccc(O)cc2)C1=O`, for which the outcome in assay [11] and in assay [8] was inactive. Also, the Emax is 162% in [14] and 139% in [15].
`NCCCC[C@@H]1N[C@@H](c2ccc(-c3ccccc3)cc2)c2[nH]c(C(=O)O)cc2N(CCc2ccc(O)cc2)C1=O`: the result in assay [11] and in [8] was inactive. Also, the Emax was 121% in assay [2] and 113% in assay [7].
On to `NCCCC[C@@H]1N=C(c2ccc3ccccc3c2)c2[nH]c(C(=O)O)cc2N(CCc2ccc(O)cc2)C1=O`, for which the outcome in assay [11] and in assay [8] was inactive. The maximal response (Emax) in assay [9] was determined as 51%; in [10], 80%.
Turning to `NCCC[C@@H]1N=C(c2ccc(-c3ccccc3)cc2)c2[nH]c(C(=O)O)cc2N(CCc2ccc(O)cc2)C1=O`, the Activity in [16] was found to be 117%. Besides, the Emax in [9] came out at 93%; in assay [10] it was 97%. The outcome in [8] was inactive.
`NCCC[C@@H]1N=C(c2cccc3ccccc23)c2[nH]c(C(=O)O)cc2N(CCc2ccc(O)cc2)C1=O`: the result in [11] and in assay [8] was inactive. The values for the Emax in assay [9] and in assay [10] were 46% and 74%, respectively.
The molecule `NCCCC[C@@H]1N[C@H](c2ccc3ccccc3c2)c2[nH]c(C(=O)O)cc2N(CCc2ccc(O)cc2)C1=O` displayed an inhibition in [1] of 25%. Besides, the maximal effect (Emax) came to 217% in assay [9] and 175% in assay [10]. Further, the result in [8] was inactive.
On to `NCCCC[C@@H]1N=C(c2cccc3ccccc23)c2[nH]c(C(=O)O)cc2N(CCc2ccc(O)cc2)C1=O`, for which the outcome in assay [11] and in assay [8] was inactive. Also, the Emax turned out to be 60% in assay [17] and 123% in [18].
In turn, `NCCC[C@@H]1N[C@@H](c2cccc3ccccc23)c2[nH]c(C(=O)O)cc2N(CCc2ccc(O)cc2)C1=O` returned an inhibition in [1] of 25%. The Emax in assay [9] is 238%; in [10] it was 148%. The outcome in assay [8] was inactive.
`NCCC[C@@H]1N=C(c2ccc3ccccc3c2)c2[nH]c(C(=O)O)cc2N(CCc2ccc(O)cc2)C1=O`: the result in assay [11] and in assay [8] was inactive. Moreover, the results for the Emax in assay [9] and in assay [10] were 142% and 70%, respectively.

The record behind these values is ChEMBL document CHEMBL3576849, “De Novo Conception of Small Molecule Modulators Based on Endogenous Peptide Ligands: Pyrrolodiazepin-2-one γ-Turn Mimics That Differentially Modulate Urotensin II Receptor-Mediated Vasoconstriction ex Vivo” (J Med Chem, 2015).
